{
  "source": "ChEMBL document CHEMBL1649412",
  "about": "“Discovery and SAR of 5-(3-chlorophenylamino)benzo[c][2,6]naphthyridine-8-carboxylic acid (CX-4945), the first clinical stage inhibitor of protein kinase CK2 for the treatment of cancer” (J Med Chem, 2011)",
  "key": {"[1]": {"experiment": "Oral bioavailability in ICR mouse at 25 mg/kg by LC-MS/MS analysis", "assay_type": "ADME, organism-based", "conditions": "in vivo; call rule not given here", "method_in_brief": "(§1)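 Single iv and po doses to overnight-fasted ICR mice, SD rats and beagle dogs; sodium salt in 25 mM sodium phosphate buffer (rodents), sodium-salt powder in capsules (dogs po). Three animals per route per species (four for one). Serial blood sampling to 24 h (mouse, dog) or 48 h (rat); plasma by LC-MS/MS; parameters by noncompartmental analysis.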"}, "[2]": {"test_system": "PC-3", "experiment": "Antitumor activity against human PC3 cells xenografted in athymic mouse assessed as tumor growth inhibition at 50 mg/kg, po BID", "assay_type": "functional", "conditions": "read-out: TGI"}, "[3]": {"molecular_target": "Cytochrome P450 1A2 (Homo sapiens, UniProt P05177)", "sequence (P05177 whole entry)": "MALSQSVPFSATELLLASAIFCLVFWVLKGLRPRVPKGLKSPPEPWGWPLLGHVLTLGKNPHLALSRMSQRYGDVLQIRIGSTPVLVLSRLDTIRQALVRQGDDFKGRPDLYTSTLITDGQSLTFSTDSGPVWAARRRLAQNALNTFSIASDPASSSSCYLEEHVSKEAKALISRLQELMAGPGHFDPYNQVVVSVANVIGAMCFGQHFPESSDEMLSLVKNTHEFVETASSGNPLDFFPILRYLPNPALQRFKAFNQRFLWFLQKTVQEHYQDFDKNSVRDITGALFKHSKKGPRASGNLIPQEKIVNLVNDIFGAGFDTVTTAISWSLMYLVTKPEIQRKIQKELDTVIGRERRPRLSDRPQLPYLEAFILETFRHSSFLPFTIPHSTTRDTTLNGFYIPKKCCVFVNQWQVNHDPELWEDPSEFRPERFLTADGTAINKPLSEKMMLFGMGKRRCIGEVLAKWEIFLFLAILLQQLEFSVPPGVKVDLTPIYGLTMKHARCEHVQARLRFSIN", "experiment": "Inhibition of CYP1A2", "assay_type": "ADME"}, "[4]": {"test_system": "LNCaP", "experiment": "Antiproliferative activity against human LNCAP cells after 4 days by alamar blue assay", "assay_type": "functional, cell-based", "conditions": "96 h"}, "[5]": {"experiment": "Elimination half life in Beagle dog at 1.9 mg/kg, iv and 8.2 mg/kg, po by LC-MS/MS analysis", "assay_type": "ADME, organism-based, Canis lupus familiaris", "conditions": "in vivo", "method_in_brief": "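Overnight-fasted beagle dogs, 3 per route, single iv or oral dose. The iv dose was 25n sodium salt in 25 mM sodium phosphate buffer; the oral dose was sodium salt in filled capsules. Blood was drawn at 0.08–24 h (iv) or 0.25–24 h (po). Plasma was stored at −80 °C, measured by LC-MS/MS, and analysed noncompartmentally.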"}, "[6]": {"molecular_target": "Cytochrome P450 3A4 (Homo sapiens, UniProt P08684)", "sequence (P08684 whole entry)": "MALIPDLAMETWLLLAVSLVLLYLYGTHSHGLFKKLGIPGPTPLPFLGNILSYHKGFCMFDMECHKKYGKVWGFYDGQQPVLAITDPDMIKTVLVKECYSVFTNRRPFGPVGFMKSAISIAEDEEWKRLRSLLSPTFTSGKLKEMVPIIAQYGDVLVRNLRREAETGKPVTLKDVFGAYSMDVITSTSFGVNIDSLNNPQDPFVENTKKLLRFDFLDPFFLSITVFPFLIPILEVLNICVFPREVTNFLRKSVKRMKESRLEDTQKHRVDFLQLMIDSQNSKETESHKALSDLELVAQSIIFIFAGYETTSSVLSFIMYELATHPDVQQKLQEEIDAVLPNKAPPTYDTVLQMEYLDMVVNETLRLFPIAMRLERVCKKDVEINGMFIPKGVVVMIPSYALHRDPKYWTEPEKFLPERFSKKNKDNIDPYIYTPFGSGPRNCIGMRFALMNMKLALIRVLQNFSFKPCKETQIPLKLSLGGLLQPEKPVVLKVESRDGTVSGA", "experiment": "Inhibition of CYP3A4", "assay_type": "ADME"}, "[7]": {"experiment": "AUC in ICR mouse at 25 mg/kg, po by LC-MS/MS analysis", "assay_type": "ADME, organism-based", "set-up": "dose 25 mg/kg, route oral", "conditions": "plasma", "method_in_brief": "as §1"}, "[8]": {"test_system": "Jurkat", "experiment": "cells", "conditions": "Homo sapiens, 96 h"}, "[9]": {"test_system": "PC-3", "experiment": "cells", "conditions": "Homo sapiens, PC-3, 96 h"}, "[10]": {"experiment": "Oral bioavailability in Sprague-Dawley rat at 10.5 mg/kg, po by LC-MS/MS analysis", "assay_type": "ADME, organism-based", "conditions": "in vivo", "method_in_brief": "as §1"}, "[11]": {"experiment": "Elimination half life in Sprague-Dawley rat at 5.2 mg/kg, iv and 10.5 mg/kg, po by LC-MS/MS analysis", "assay_type": "ADME, organism-based", "conditions": "in vivo", "method_in_brief": "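Overnight-fasted SD rats, 3 per route, single iv or oral dose of sodium salt in 25 mM sodium phosphate buffer. Blood was drawn at 0.08–48 h (iv) or 0.25–48 h (po). Plasma was stored at −80 °C, measured by LC-MS/MS, and analysed noncompartmentally.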"}, "[12]": {"experiment": "Elimination half life in ICR mouse at 5 mg/kg, iv and 25 mg/kg, po by LC-MS/MS analysis", "assay_type": "ADME, organism-based", "conditions": "in vivo"}, "[13]": {"test_system": "PC-3", "experiment": "Antitumor activity against human PC3 cells xenografted in athymic mouse assessed as tumor growth inhibition at 25 mg/kg, po BID", "assay_type": "functional", "conditions": "read-out: TGI"}, "[14]": {"test_system": "MCF7", "experiment": "Antiproliferative activity against human MCF7 cells after 4 days by alamar blue assay", "assay_type": "functional, cell-based", "conditions": "MCF7, 96 h"}, "[15]": {"test_system": "MIA PaCa-2", "experiment": "cells", "conditions": "Homo sapiens, MIA PaCa-2, 96 h"}, "[16]": {"molecular_target": "Voltage-gated inwardly rectifying potassium channel KCNH2 (Homo sapiens, UniProt Q12809)", "sequence (Q12809 whole entry)": "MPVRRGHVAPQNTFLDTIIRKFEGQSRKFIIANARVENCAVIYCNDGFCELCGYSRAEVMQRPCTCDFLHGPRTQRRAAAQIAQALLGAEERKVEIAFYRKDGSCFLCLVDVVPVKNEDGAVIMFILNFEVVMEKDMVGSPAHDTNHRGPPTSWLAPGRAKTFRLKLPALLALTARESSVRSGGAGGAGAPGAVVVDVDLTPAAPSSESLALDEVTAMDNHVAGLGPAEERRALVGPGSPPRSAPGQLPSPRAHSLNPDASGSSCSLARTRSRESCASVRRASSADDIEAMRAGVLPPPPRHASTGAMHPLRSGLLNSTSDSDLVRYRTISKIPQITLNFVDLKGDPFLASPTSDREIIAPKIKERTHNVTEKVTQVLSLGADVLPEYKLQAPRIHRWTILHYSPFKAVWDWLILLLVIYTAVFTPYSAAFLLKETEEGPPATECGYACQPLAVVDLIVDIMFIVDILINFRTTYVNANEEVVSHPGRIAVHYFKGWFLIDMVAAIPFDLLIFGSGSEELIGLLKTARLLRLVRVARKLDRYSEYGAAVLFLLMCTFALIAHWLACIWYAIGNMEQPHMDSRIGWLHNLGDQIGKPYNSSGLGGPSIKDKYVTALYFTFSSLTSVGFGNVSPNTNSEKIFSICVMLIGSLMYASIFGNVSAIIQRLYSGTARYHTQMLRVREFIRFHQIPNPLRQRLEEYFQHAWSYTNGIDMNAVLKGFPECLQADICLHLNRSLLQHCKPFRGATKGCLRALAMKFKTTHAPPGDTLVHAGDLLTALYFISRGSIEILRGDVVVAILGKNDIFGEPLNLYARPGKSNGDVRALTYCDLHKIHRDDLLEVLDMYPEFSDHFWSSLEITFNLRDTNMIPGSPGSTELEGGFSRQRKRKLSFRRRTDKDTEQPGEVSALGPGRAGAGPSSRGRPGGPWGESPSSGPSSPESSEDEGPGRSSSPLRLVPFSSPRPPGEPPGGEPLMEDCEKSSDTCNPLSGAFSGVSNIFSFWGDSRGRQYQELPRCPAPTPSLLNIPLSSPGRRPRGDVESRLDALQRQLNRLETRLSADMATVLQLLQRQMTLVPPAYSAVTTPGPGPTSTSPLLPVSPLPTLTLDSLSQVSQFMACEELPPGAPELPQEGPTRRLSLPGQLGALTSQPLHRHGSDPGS", "experiment": "Inhibition of human ERG at 0.1 to 10 uM by patch clamp technique"}, "[17]": {"test_system": "BXPC-3", "experiment": "Antiproliferative activity against human BxPC3 cells after 4 days by alamar blue assay", "assay_type": "functional, cell-based", "conditions": "BXPC-3, 96 h"}, "[18]": {"test_system": "Mus musculus", "experiment": "Toxicity in athymic mouse xenografted with human PC3 assessed as change in body weight at 25 to 75 mg/kg, po BID", "assay_type": "organism-based", "set-up": "dose 25-75 mg/kg, route oral", "conditions": "in vivo", "method_in_brief": "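PC3 cells injected subcutaneously into right hind flank of nude mice; at 150-200 mm3 randomized, 10 per group. Sodium salt in 25 mM NaH2PO4 buffer given by oral gavage twice daily at 25, 50 and 75 mg/kg; body weights measured twice weekly versus vehicle-treated controls.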"}, "[19]": {"experiment": "AUC in Sprague-Dawley rat at 10.5 mg/kg, po by LC-MS/MS analysis", "assay_type": "ADME, organism-based", "set-up": "dose 10.5 mg/kg, route oral", "conditions": "plasma", "method_in_brief": "as §1"}, "[20]": {"molecular_target": "Cytochrome P450 2C9 (Homo sapiens, UniProt P11712)", "sequence (P11712 whole entry)": "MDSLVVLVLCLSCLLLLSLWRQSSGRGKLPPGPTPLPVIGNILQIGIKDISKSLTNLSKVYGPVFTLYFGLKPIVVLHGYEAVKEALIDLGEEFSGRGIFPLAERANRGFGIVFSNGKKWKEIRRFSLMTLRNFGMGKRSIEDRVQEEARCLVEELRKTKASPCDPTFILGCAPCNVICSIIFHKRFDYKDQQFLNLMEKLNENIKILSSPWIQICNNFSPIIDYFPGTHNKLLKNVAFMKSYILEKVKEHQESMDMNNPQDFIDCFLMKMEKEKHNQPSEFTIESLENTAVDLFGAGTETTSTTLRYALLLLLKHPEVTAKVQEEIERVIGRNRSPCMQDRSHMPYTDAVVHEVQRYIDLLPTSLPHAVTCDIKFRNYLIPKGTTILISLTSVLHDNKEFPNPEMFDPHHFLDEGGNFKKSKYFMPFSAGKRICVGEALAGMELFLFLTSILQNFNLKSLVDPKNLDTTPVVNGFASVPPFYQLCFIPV", "experiment": "Inhibition of CYP2C9", "assay_type": "ADME"}, "[21]": {"experiment": "cells", "conditions": "Homo sapiens, Hs-578T, 96 h"}, "[22]": {"test_system": "PC-3", "experiment": "Antitumor activity against human PC3 cells xenografted in athymic mouse assessed as tumor growth inhibition at 75 mg/kg, po BID", "assay_type": "functional", "conditions": "read-out: TGI"}, "[23]": {"molecular_target": "Cytochrome P450 2C19 (Homo sapiens, UniProt P33261)", "sequence (P33261 whole entry)": "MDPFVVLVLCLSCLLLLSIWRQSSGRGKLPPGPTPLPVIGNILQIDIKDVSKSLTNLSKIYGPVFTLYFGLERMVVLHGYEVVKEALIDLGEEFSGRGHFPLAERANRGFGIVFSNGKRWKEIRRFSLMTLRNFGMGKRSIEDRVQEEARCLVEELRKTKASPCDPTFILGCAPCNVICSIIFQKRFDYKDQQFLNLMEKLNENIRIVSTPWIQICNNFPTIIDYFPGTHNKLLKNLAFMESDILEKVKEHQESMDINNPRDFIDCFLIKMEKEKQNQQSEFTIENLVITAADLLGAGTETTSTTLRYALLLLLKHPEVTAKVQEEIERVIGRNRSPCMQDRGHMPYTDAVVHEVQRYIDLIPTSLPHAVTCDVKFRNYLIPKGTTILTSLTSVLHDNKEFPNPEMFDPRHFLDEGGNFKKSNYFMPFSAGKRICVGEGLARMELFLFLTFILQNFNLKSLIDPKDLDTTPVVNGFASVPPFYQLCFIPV", "experiment": "Inhibition of CYP2C19", "assay_type": "ADME"}, "[24]": {"test_system": "A-375", "experiment": "Antiproliferative activity against human A375 cells after 4 days by alamar blue assay", "assay_type": "functional, cell-based", "conditions": "A-375, 96 h"}, "[25]": {"test_system": "HCT-116", "experiment": "cells", "conditions": "Homo sapiens, HCT-116, 96 h"}, "[26]": {"experiment": "Clearance in ICR mouse at 5 mg/kg, iv and […] mg/kg, po by LC-MS/MS analysis", "assay_type": "ADME, organism-based", "conditions": "in vivo"}, "[27]": {"experiment": "Antiproliferative activity against human H1299 cells after 4 days by alamar blue assay", "assay_type": "functional, cell-based", "conditions": "NCI-H1299, 96 h"}, "[28]": {"experiment": "Clearance in Beagle dog at 1.9 mg/kg, iv and […] mg/kg, po by LC-MS/MS analysis", "assay_type": "ADME, organism-based, Canis lupus familiaris", "conditions": "in vivo"}, "[29]": {"experiment": "Clearance in Sprague-Dawley rat at 5.2 mg/kg, iv and 10.5 mg/kg, po by LC-MS/MS analysis", "assay_type": "ADME, organism-based", "conditions": "in vivo", "method_in_brief": "as §1"}, "[30]": {"molecular_target": "Cytochrome P450 2D6 (Homo sapiens, UniProt P10635)", "sequence (P10635 whole entry)": "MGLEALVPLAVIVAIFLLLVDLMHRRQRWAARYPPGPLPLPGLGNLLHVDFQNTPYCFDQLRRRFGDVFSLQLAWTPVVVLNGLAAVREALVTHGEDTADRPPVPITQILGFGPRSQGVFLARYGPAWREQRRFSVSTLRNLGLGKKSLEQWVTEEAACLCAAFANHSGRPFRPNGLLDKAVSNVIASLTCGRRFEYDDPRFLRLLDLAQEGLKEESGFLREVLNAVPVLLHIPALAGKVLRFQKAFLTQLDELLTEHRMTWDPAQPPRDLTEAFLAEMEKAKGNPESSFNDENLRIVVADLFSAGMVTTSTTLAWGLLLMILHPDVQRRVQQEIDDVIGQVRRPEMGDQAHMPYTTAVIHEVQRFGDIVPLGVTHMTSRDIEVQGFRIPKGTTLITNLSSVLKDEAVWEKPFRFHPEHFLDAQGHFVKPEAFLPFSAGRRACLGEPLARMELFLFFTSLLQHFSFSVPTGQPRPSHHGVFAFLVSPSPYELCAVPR", "experiment": "Inhibition of CYP2D6", "assay_type": "ADME"}, "[31]": {"test_system": "K562", "experiment": "Antiproliferative activity against human K562 cells after 4 days by alamar blue assay", "assay_type": "functional, cell-based", "conditions": "K562, 96 h"}, "[32]": {"experiment": "Oral bioavailability in Beagle dog at 8.2 mg/kg by LC-MS/MS analysis", "assay_type": "ADME, organism-based, Canis lupus familiaris", "conditions": "in vivo", "method_in_brief": "as §1"}, "[33]": {"experiment": "AUC in Beagle dog at 8.2 mg/kg, po by LC-MS/MS analysis", "assay_type": "ADME, organism-based, Canis lupus familiaris", "set-up": "dose 8.2 mg/kg, route oral", "conditions": "plasma", "method_in_brief": "as §1"}, "[34]": {"test_system": "A549", "experiment": "Antiproliferative activity against human A549 cells after 4 days by alamar blue assay", "assay_type": "functional, cell-based", "conditions": "A549, 96 h"}},
  "data": [
    {"smiles": "O=C(O)c1ccc2c(c1)nc(Nc1cccc(Cl)c1)c1ccncc12", "note": "[SILMITASERTIB]", "values": [
      {"measurement": "bioavailability", "setting": "[1]", "result": 20, "unit": "%"},
      {"measurement": "inhibition in vivo at 50 mg/kg", "setting": "[2]", "result": 40, "unit": "%"},
      {"measurement": "inhibition (INH)", "setting": "[3]", "result": "Not Active"},
      {"measurement": "IC50", "setting": "[4]", "result": 4.7, "unit": "µM"},
      {"measurement": "half-life", "setting": "[5]", "result": 8.3, "unit": "h"},
      {"measurement": "inhibition (INH)", "setting": "[6]", "result": "Not Active"},
      {"measurement": "AUC", "setting": "[7]", "result": 2010, "unit": "ng·h/mL"},
      {"measurement": "IC50", "setting": "[8]", "result": 2.5, "unit": "µM"},
      {"measurement": "IC50", "setting": "[9]", "result": 2.1, "unit": "µM"},
      {"measurement": "bioavailability", "setting": "[10]", "result": 48, "unit": "%"},
      {"measurement": "half-life", "setting": "[11]", "result": 11.6, "unit": "h"},
      {"measurement": "half-life", "setting": "[12]", "result": 5, "unit": "h"},
      {"measurement": "inhibition in vivo at 25 mg/kg", "setting": "[13]", "result": 19, "unit": "%"},
      {"measurement": "IC50", "setting": "[14]", "result": 8.9, "unit": "µM"},
      {"measurement": "IC50", "setting": "[15]", "result": 1.1, "unit": "µM"},
      {"measurement": "inhibition (INH)", "setting": "[16]", "result": "< 10", "unit": "%"},
      {"measurement": "IC50", "setting": "[17]", "result": 4.4, "unit": "µM"},
      {"measurement": "Activity", "setting": "[18]", "result": "Non-toxic"},
      {"measurement": "AUC", "setting": "[19]", "result": 42300, "unit": "ng·h/mL"},
      {"measurement": "inhibition (INH)", "setting": "[20]", "result": "Not Active"},
      {"measurement": "IC50", "setting": "[21]", "result": 13.1, "unit": "µM"},
      {"measurement": "inhibition in vivo at 75 mg/kg", "setting": "[22]", "result": 86, "unit": "%"},
      {"measurement": "inhibition (INH)", "setting": "[23]", "result": "Not Active"},
      {"measurement": "IC50", "setting": "[24]", "result": 3.9, "unit": "µM"},
      {"measurement": "IC50", "setting": "[25]", "result": 2.2, "unit": "µM"},
      {"measurement": "clearance", "setting": "[26]", "result": 41.7, "unit": "mL/min/kg"},
      {"measurement": "IC50", "setting": "[27]", "result": 2.4, "unit": "µM"},
      {"measurement": "clearance", "setting": "[28]", "result": 11.7, "unit": "mL/min/kg"},
      {"measurement": "clearance", "setting": "[29]", "result": 1.67, "unit": "mL/min/kg"},
      {"measurement": "inhibition (INH)", "setting": "[30]", "result": "Not Active"},
      {"measurement": "IC50", "setting": "[31]", "result": 5.3, "unit": "µM"},
      {"measurement": "bioavailability", "setting": "[32]", "result": 51, "unit": "%"},
      {"measurement": "AUC", "setting": "[33]", "result": 5650, "unit": "ng·h/mL"},
      {"measurement": "IC50", "setting": "[34]", "result": 3, "unit": "µM"}
    ]}
  ]
}
